From ChEMBL document CHEMBL6074625, “Thiazolidine-2,4-dione hybrids as dual alpha-amylase and alpha-glucosidase inhibitors: design, synthesis, in vitro and in vivo anti-diabetic evaluation” (RSC Med Chem, 2024) come the findings set out here.

Series [1] addresses alpha-glucosidase (Saccharomyces cerevisiae). Nature of the series: Inhibition of Saccharomyces cerevisiae alpha-glucosidase using 4-nitrophenyl-alpha-D-glucopyranoside as substrate incubated with compound for 15 to 20 min by absorbance based analysis.
Series [2] is described as follows: Inhibition of porcine pancreatic alpha-amylase using starch as substrate preincubated for 10 min followed by substrate addition and measured after 20 min by absorbance based analysis. Set-up: species or system Sus scrofa. An outline of the steps: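 Porcine α-amylase (1 U mL⁻¹) pre-incubated with compound 10 min at 25 °C in phosphate buffer pH 6.8. 1% starch added, then 15 min at 37.5 ± 2 °C. Quenched with DNS reagent, heated 70 °C 20 min, diluted with buffer, A540 read, in triplicate. Final concentrations 100–1 μM from DMSO dilutions; IC50 from a linear fit of % inhibition at y = 50.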

In series [3] the test system is PANC-1. Nature of the series: Antioxidant activity in human PANC-1 cells assessed as decrease in high glucose induced ROS production by measuring minimum fractional index at 5 uM incubated for 24 hrs by DCFDA-staining based flow cytometry analysis. The format is functional. An outline of the steps: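 PANC-1 cells (1 × 10⁵/well) grown 24 h at 37 °C, 5% CO₂, then pre-treated 1 h with 5 μM compound. Exposed to glucose (stated 10 μM) for 23 h. Stained with 10 μM DCFH-DA for 30 min at 37 °C, rinsed, and ROS read by flow cytometry as DCFDA/FITC mean fluorescence intensity.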
In general terms: In flow cytometry, cells or beads pass a laser one at a time.

The subject of series [4] is PANC-1. Nature of the series: Cytotoxicity against human PANC-1 cells assessed as inhibition of cell viability at upto 100 uM incubated for 24 hrs by MTT assay. The format is toxicity, cell-based. As to conditions: panc-1, 24 h. In short, it runs like this: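 PANC-1 cells seeded at 9 × 10³ per well, triplicate, 24 h at 37 °C, 5% CO₂. Treated with 5, 10, 20, 40, 60, 80 and 100 μM for another day. MTT (5 mg mL⁻¹ stock) 3 h at 37 °C, plates centrifuged, formazan dissolved in DMSO 30 min dark, A570. Viability compared by one-way ANOVA with Tukey test.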
A general note: Tetrazolium assays rely on reduction of a dye to a coloured formazan, in cell work by metabolically active cells.

For series [5], the system named is Rattus norvegicus. Nature of the series: Antioxidant activity in fasted STZ-induced diabetic Wistar rat model assessed as increase in high glucose induced ROS production in pancreas by measuring minimum fractional index at 10 mg/kg, po administration for 21 days. The format is functional. To be noted: time 21 day. An outline of the steps: (§1)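 Rat pancreas mashed through a 70 μm strainer in FACS buffer. Processed by centrifugation (300 × g and 800 × g, 21 °C), 42% Percoll and 5 min RBC lysis. Cells washed, stained with DCFH-DA, and ROS read on a flow cytometer.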

Series [6] can be described thus: Toxicity against STZ-induced diabetic Wistar rat model assessed as body weight loss in presence of pioglitazone at 10 mg/kg, po measured on day 14. In kind it is organism-based. To be noted: in vivo.
The test system of series [7] is Rattus norvegicus. Nature of the series: Antioxidant activity in fasted STZ-induced diabetic Wistar rat model assessed as decrease in high glucose induced ROS production in pancreas by measuring minimum fractional index at 10 mg/kg, po administration for 21 days in presence of pioglitazone days and measured on day 35. As to conditions: time 21 day. In kind it is functional. In short, it runs like this:
as §1

For series [8], the species on record is Rattus norvegicus. Nature of the series: Anti-diabetic activity in high glucose induced alpha-amylase expression in fasted STZ-induced diabetic Wistar rat model assessed as alpha- glucosidase level in pancreas by measuring minimum fractional index in presence of pioglitazone incubated for 23 hrs and measured after 24 hrs by flow cytometric analysis (reference value: 3063 +/- 149.2). The format is functional.

The species entered for series [9] is Rattus norvegicus. Nature of the series: Anti-diabetic activity in high glucose induced alpha-amylase expression in fasted STZ-induced diabetic Wistar rat model assessed as alpha-amylase level in pancreas by measuring minimum fractional index in presence of pioglitazone incubated for 23 hrs and measured after 24 hrs by flow cytometric analysis (reference value: 2590 + 199.74). In kind it is functional.

Series [10] is described as follows: Toxicity against STZ-induced diabetic Wistar rat model assessed as body weight loss at 10 mg/kg, po measured on day 14. In kind it is organism-based. To be noted: in vivo, 336 h, time 14 day. In short, it runs like this: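 STZ given on day 1; oral treatment started day 14, with vehicle 0.5% CMC in controls. Six groups: normal, vehicle, STZ, STZ + two test compounds, STZ + pioglitazone. Blood glucose (tail puncture, glucometer) and body weight recorded on days 1, 4, 14 and 35. One-way ANOVA.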

Series [11] concerns PANC-1. Nature of the series: Anti-diabetic activity against high glucose induced human PANC-1 cells assessed as decrease in glucose induced alpha-glucosidase expression by measuring by measuring minimum fractional index at 5 uM incubated for 23 hrs and measured after 24 hrs by flow cytometric analysis (reference value: 4361 +/- 257.83). The format is functional.
Series [12] relates to PANC-1. Nature of the series: Anti-diabetic activity against high glucose induced human PANC-1 cells assessed as decrease in glucose induced alpha-amylase expression by measuring by measuring minimum fractional index at 5 uM incubated for 23 hrs and measured after 24 hrs by flow cytometric analysis (reference value: 2887 +/- 95.87). In kind it is functional.

Turning to `CCOc1cc(/C=C2\SC(=O)N(Cc3cccc([N+](=O)[O-])c3)C2=O)ccc1OCc1ccccc1`, the IC50 turned out to be 31.2 µM in series [1] and 55.6 µM in series [2]. In series [3], the Activity_index came out at 898. The Activity entry in series [4] is “Non-toxic”.

For the compound `O=C1/C(=C2/SC(=O)N(Cc3cccc([N+](=O)[O-])c3)C2=O)Nc2ccc(Br)cc21`, the IC50 amounted to 68.76 µM in [1] and 61 µM in series [2]. The Activity_index in series [3] is on record as 2982. Besides, in series [4], the Activity entry is recorded as “Non-toxic”.

As to `O=C1/C(=C2/SC(=O)N(Cc3cccc([N+](=O)[O-])c3)C2=O)Nc2ccccc21`, the IC50 in series [1] stood at 58.44 µM; in [2] it was 44 µM. Besides, in series [3], the Activity_index amounted to 3041. Moreover, the Activity result in series [4] was “Non-toxic”.

With `CCOc1cc(/C=C2\SC(=O)N(Cc3cccc([N+](=O)[O-])c3)C2=O)ccc1OCc1ccc([N+](=O)[O-])cc1`, the IC50 worked out at 38.33 µM in [1] and 93.5 µM in [2]. Besides, the Activity_index in series [3] was determined as 676. The Activity result in series [4] is reported as “Non-toxic”.

For `CCOc1cc(/C=C2\SC(=O)N(Cc3cccc([N+](=O)[O-])c3)C2=O)ccc1OCc1ccc(Cl)cc1`, the results for the IC50 in series [1] and in series [2] were 96.15 µM and 126 µM, respectively. Also, the Activity_index in series [3] is 4225. Moreover, in [4], the Activity result is “Non-toxic”.

Regarding `CCOc1cc(/C=C2\SC(=O)N(Cc3cccc([N+](=O)[O-])c3)C2=O)ccc1OCc1cccc([N+](=O)[O-])c1`, the IC50 was 99.1 µM in [1] and 64.8 µM in series [2]. Besides, in [3], the Activity_index worked out at 4225. In addition, the Activity result in [4] is on record as “Non-toxic”.

On to `CN(N=O)C(=O)N[C@@H]1[C@@H](O)[C@H](O)[C@@H](CO)O[C@@H]1O` [STREPTOZOSIN], for which the Activity_index in [5] is listed as 3762; in series [7], 221; in series [8], 720; in [9], 230. The Activity result in series [6] and in series [10] was “Toxic” each time.

As for `CCOc1cc(/C=C2\SC(=O)N(Cc3cccc([N+](=O)[O-])c3)C2=O)ccc1OCc1ccc(C)cc1`, the values for the IC50 in [1] and in series [2] were 20.31 µM and 54.2 µM, respectively. For the same compound, the Activity_index in series [3] is listed as 230. In addition, in [4], the Activity entry is “Non-toxic”.

For the compound `CCOc1cc(/C=C2\SC(=O)N(Cc3cccc([N+](=O)[O-])c3)C2=O)ccc1OS(=O)(=O)c1ccc(C)cc1`, the values for the IC50 in [1] and in [2] were 42.24 µM and 48.7 µM, respectively. For the same compound, the Activity_index in [3] amounted to 957. The Activity result in series [4] is on record as “Non-toxic”.

As for `CCOc1cc(/C=C2\SC(=O)N(Cc3cccc([N+](=O)[O-])c3)C2=O)ccc1OCc1ccc(F)cc1`, the values for the half-inhibitory concentration (IC50) in series [1] and in [2] were 46.51 µM and 60.1 µM, respectively. Also, in series [3], the Activity_index stood at 2438. Further, the Activity entry in series [4] was “Non-toxic”.

In the case of `O=C1/C(=C2/SC(=O)N(Cc3cccc([N+](=O)[O-])c3)C2=O)Nc2ccc(Cl)cc21`, the IC50 in series [1] came out at 53.18 µM; in series [2] it was 50.8 µM. Besides, in series [3], the Activity_index amounted to 3063. The Activity result in [4] was “Non-toxic”.

For `C[C@H]1O[C@H](O[C@H]2[C@H](O)[C@@H](O)[C@@H](O[C@H]3[C@H](O)[C@@H](O)C(O)O[C@@H]3CO)O[C@@H]2CO)[C@H](O)[C@@H](O)[C@@H]1N[C@H]1C=C(CO)[C@@H](O)[C@H](O)[C@H]1O` (some centres undefined) [ACARBOSE], the Activity index in series [11] was 170; in series [12], 114. The Activity_index in series [3] came to 149.

A word on the IC50: it is the concentration that inhibits the measured activity by half.
